# Assay results from ChEMBL document CHEMBL3826936, “Alkyne-substituted diminazene as G-quadruplex binders with anticancer activities” (Eur J Med Chem, 2016).
# Calls of active or inactive are those of the source. The calls are words filed in the database; no cut-off is given here.
# Key:
# [1] = Binding affinity to 5'-FAM/3'-TAMRA labeled c-kit2 26-mer G-quadruplex DNA (unknown origin) assessed as change in melting temperature at 4 uM after 12 hrs by TR-FRET assay
# How it was run: (§1)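 Dual-labeled FAM/TAMRA oligos diluted to 800 nM in 60 mM potassium cacodylate (pH 7.2), annealed 10 min at 85 °C and cooled to room temperature. Mixed 1:1 with ligand at […] in the same buffer. Equilibrated at least 12 h at 4 °C. ΔT1/2 taken as melting temperature with minus without ligand, in triplicate, averaged.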
# [2] = Binding affinity to 5'-FAM/3'-TAMRA labeled c-MYC 22-mer G-quadruplex DNA (unknown origin) at 4 uM in presence of 26-mer duplex DNA by TR-FRET assay
# [3] = Binding affinity to 5'-FAM/3'-TAMRA labeled F21T 21-mer G-quadruplex DNA (unknown origin) assessed as change in melting temperature at 4 uM after 12 hrs by TR-FRET assay; how it was run: as §1
# [4] = Antiproliferative activity against human PC3 cells after 72 hrs by WST-1 assay; format: functional; details: PC-3, 72 h
# How it was run: (§2)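 Cells seeded in 96-well plates the afternoon before treatment, at numbers keeping them in log-phase growth; about 18 h later, compounds semi-serially diluted in DMSO then growth medium and added. Incubation 72 h, then WST-1 added and plates read after 4 more hours at 37 °C. GI50 derived from curve fits; viability expressed relative to DMSO control.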
# [5] = Binding affinity to 5'-FAM/3'-TAMRA labeled k-RAS21R 21-mer G-quadruplex DNA (unknown origin) assessed as change in melting temperature at 4 uM after 12 hrs by TR-FRET assay; how it was run: as §1
# [6] = Binding affinity to 5'-FAM/3'-TAMRA labeled c-MYC 22-mer G-quadruplex DNA (unknown origin) assessed as change in melting temperature at 4 uM after 12 hrs by TR-FRET assay; how it was run: as §1
# MDA-MB-231 [7] = test: Antiproliferative activity against human MDA-MB-231 cells after 72 hrs by WST-1 assay; format: functional; details: MDA-MB-231, 72 h; how it was run: as §2
# [8] = Antiproliferative activity against human OVCAR3 cells after 72 hrs by WST-1 assay; format: functional; details: OVCAR-3, 72 h; how it was run: as §2
# [9] = Binding affinity to 5'-FAM/3'-TAMRA labeled 26-mer duplex DNA (unknown origin) assessed as change in melting temperature at 4 uM after 12 hrs by TR-FRET assay
# [10] = Binding affinity to wild type c-MYC 24-mer G-quadruplex DNA (unknown origin) at 4:1 ligand:DNA molar ratio by isothermal titration calorimetry
# [11] = Antiproliferative activity against human PC3 cells assessed as cell viability at 20 uM after 72 hrs by WST-1 assay relative to control; format: functional; details: PC-3, 72 h, read-out: Activity; how it was run: as §2
# [12] = Antiproliferative activity against human OVCAR3 cells assessed as cell viability at 20 uM after 72 hrs by WST-1 assay relative to control; format: functional; details: OVCAR-3, 72 h, read-out: Activity; how it was run: as §2
# MDA-MB-231 [13] = test: Antiproliferative activity against human MDA-MB-231 cells assessed as cell viability at 20 uM after 72 hrs by WST-1 assay relative to control; format: functional; details: MDA-MB-231, 72 h, read-out: Activity; how it was run: as §2
Structure (SMILES),ΔTm [1] [°C],Activity [2],ΔTm [3] [°C],GI50 [4] [µM],ΔTm [5] [°C],ΔTm [6] [°C],GI50 (MDA-MB-231 [7]) [µM],GI50 [8] [µM],ΔTm [9] [°C],Activity [10],viability at 20 µM [11] [%],viability at 20 µM [12] [%],viability at 20 µM (MDA-MB-231 [13]) [%]
N=C(N)c1ccc(/N=N/Nc2cccc(C#Cc3ccccn3)c2)cc1,8.04,inactive,7.3,10.4,13.2,9.7,14.4,10.7,< 5,–,–,–,–
C#Cc1cccc(N/N=N/c2ccc(C(=N)N)cc2)c1,5.48,–,< 5,18,7.1,8.2,20.5,16.8,< 5,Active,–,–,–
C#Cc1ccc(N/N=N/c2ccc(C(=N)N)cc2)cc1,5.3,–,< 5,22.5,4.2,6.6,30.2,11.8,< 5,–,–,–,–
N#Cc1cccc(N/N=N/c2ccc(C(=N)N)cc2)c1,6.22,–,< 5,–,2.2,6.2,–,–,< 5,–,≥ 75,≥ 75,≥ 75
N#Cc1ccc(N/N=N/c2ccc(C(=N)N)cc2)cc1,5.3,–,5.1,–,8.2,9.7,–,–,< 5,–,≥ 75,≥ 75,≥ 75
N=C(N)c1ccc(/N=N/Nc2ccccc2C#Cc2ccccc2)cc1,5.12,inactive,< 5,5.3,1.8,6.4,5.1,8.1,< 5,–,–,–,–
Nc1cccc(C#Cc2ccc(F)cc2)c1,–,–,–,–,–,–,–,–,–,–,≥ 75,≥ 75,≥ 75
COc1ccc(C#Cc2cccc(N/N=N/c3ccc(C(=N)N)cc3)c2)cc1,5.48,inactive,< 5,5,2.6,7.3,5.5,5.2,< 5,–,–,–,–
